Measured values taken from ChEMBL document CHEMBL4251677, “Pentaminomycins A and B, Hydroxyarginine-Containing Cyclic Pentapeptides from Streptomyces sp. RK88-1441” (J Nat Prod, 2018).
Active and inactive are the calls of the source. The calls are words filed in the database; no cut-off is given here. Starred links: 1 amine or outer side, 2 acyl side, 3 side chain; linkers in the order of their positions; H or OH if unused. Non-standard residues stand in square brackets, D forms with d. Residues, ends and D or L forms follow the SMILES beside them. X1 = N=C(N)N(O)CCC[C@H](N[*:1])C(=O)[*:2]

How the values were obtained:
[1] = test system: B16-F10; test: Antimelanogenic activity in mouse B16F10 cells assessed as inhibition of alpha-MSH-stimulated melanin synthesis by measuring reduction in TRP2 expression up to 10 uM measured after 24 hrs by Western blot analysis; type: functional, cell-based
Outline: (§1)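 B16F10 cells at 1.0 × 10^5 cells/mL were preincubated 24 h, then exposed to α-MSH (100 nM) plus 5, 7.5 or 10 μM compound for 24 h. Cells were lysed in M-per buffer. Whole-cell protein was run on SDS-PAGE and blotted to nitrocellulose, probed with anti-TRP-1 or anti-TRP-2 antibodies, and detected by chemiluminescence on film.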

[2] = test system: B16-F0; test: Cytotoxicity against mouse B16F0 cells at 30 uM after 24 hrs by EZ-cytox dye based assay; type: cell-based; settings: b16-f0, 24 h
Outline: (§2)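 Cells were seeded at 5.0 × 10^4 per well and grown 24 h, then exposed to compound for 24 h and washed with PBS. They were incubated 2 h in DMEM with EZ-Cytox reagent, and viability was read as water-soluble formazan optical density at 450 nm.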

[3] = test system: B16-F10; test: Antimelanogenic activity in mouse B16F10 cells assessed as inhibition of alpha-MSH-stimulated melanin synthesis up to 10 uM measured after 24 hrs; type: functional, cell-based
Outline: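 B16F10 cells (3.5 × 10^4 per well) were grown 24 h in phenol red-free complete DMEM at 37 °C, 5% CO2. They were then given α-MSH (200 nM) with compound at 0–10 μM for 24 h. Cells were PBS-washed, trypsin-EDTA detached and centrifuged. Melanin was read as absorbance at 405 nm; mean ± SD, n = 3.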

[4] = test system: 4T1; test: Cytotoxicity against mouse 4T1 cells at 30 uM after 24 hrs by EZ-cytox dye based assay; type: cell-based; settings: 4t1, 24 h; outline: as §2
[5] = test system: HeLa; test: Cytotoxicity against human HeLa cells at 30 uM after 24 hrs by EZ-cytox dye based assay; type: cell-based; outline: as §2
[6] = test system: B16-F10; test: Antimelanogenic activity in mouse B16F10 cells assessed as inhibition of alpha-MSH-stimulated melanin synthesis by measuring reduction in TRP1 expression up to 10 uM measured after 24 hrs by Western blot analysis; type: functional, cell-based; outline: as §1
[7] = test system: B16-F10; test: Cytotoxicity against mouse B16F10 cells at 30 uM after 24 hrs by EZ-cytox dye based assay; type: cell-based; settings: b16-f10, 24 h; outline: as §2

Row | SMILES | inhibition [1] | Activity [2] | inhibition [3] | Activity [4] | Activity [5] | inhibition [6] | Activity [7]
1 | CC(C)C[C@H]1NC(=O)[C@H](CCCN(O)C(=N)N)NC(=O)[C@H](Cc2c[nH]c3ccccc23)NC(=O)[C@@H](C(C)C)NC(=O)[C@H](C(C)C)NC1=O | Active | Non-Toxic | Active | Non-Toxic | Non-Toxic | Active | Non-Toxic
2 | CC(C)C[C@@H]1NC(=O)[C@@H](CC(C)C)NC(=O)[C@H](CCCN(O)C(=N)N)NC(=O)[C@H](Cc2c[nH]c3ccccc23)NC(=O)[C@@H](C(C)C)NC1=O (cyclo(L[dV]W[X1][dL])) |  | Non-Toxic |  | Non-Toxic | Non-Toxic |  | Non-Toxic
